From ChEMBL document CHEMBL1649443, “Novel S-adenosylmethionine decarboxylase inhibitors for the treatment of human African trypanosomiasis” (Antimicrob Agents Chemother, 2009) come the findings set out here.

Data set [1] deals with Trypanosoma brucei rhodesiense. The data set can be described thus: Antiparasitic activity against Trypanosoma brucei rhodesiense STIB 900 clone after 72 hrs by Alamar blue assay. In kind it is functional, organism-based. Particulars: STIB 900, 72 h. For orientation: Resazurin is reduced to fluorescent resorufin, in cell work by metabolically active cells.
Data set [2] in a line: Metabolic stability in rat liver microsomes assessed as intrinsic clearance up to 45 mins by LC/MS/MS analysis. In kind it is ADME, Microsome.
The nature of data set [3]: Metabolic stability in human liver microsomes assessed as intrinsic clearance up to 45 mins by LC/MS/MS analysis. In kind it is ADME, Microsome.
The nature of data set [4]: Metabolic stability in rat hepatocytes assessed as intrinsic clearance up to 45 mins by LC/MS/MS analysis. In kind it is ADME, cell-based, Liver, Hepatocyte.
Data set [5] can be described thus: Metabolic stability in human hepatocytes assessed as intrinsic clearance up to 45 mins by LC/MS/MS analysis. In kind it is ADME, cell-based, Liver, Hepatocyte.
Another data set deals with CYP3A4 (Homo sapiens, UniProt P08684). The data set can be described thus: Inhibition of human cytochrome P450 3A4. Particulars: human.
For another data set, the target named is CYP2D6 (Homo sapiens, UniProt P10635). Description: Inhibition of human cytochrome P450 2D6. Particulars: human.
The next data set addresses CYP2C9 (Homo sapiens, UniProt P11712). The data set can be described thus: Inhibition of human cytochrome P450 2C9. Particulars: human.
The target of another data set is CYP2C19 (Homo sapiens, UniProt P33261). The data set can be described thus: Inhibition of human cytochrome P450 2C19. Particulars: human.
In a further data set the target is T1, CYP1A2 (Homo sapiens, UniProt P05177).
T1 sequence (P05177 whole entry): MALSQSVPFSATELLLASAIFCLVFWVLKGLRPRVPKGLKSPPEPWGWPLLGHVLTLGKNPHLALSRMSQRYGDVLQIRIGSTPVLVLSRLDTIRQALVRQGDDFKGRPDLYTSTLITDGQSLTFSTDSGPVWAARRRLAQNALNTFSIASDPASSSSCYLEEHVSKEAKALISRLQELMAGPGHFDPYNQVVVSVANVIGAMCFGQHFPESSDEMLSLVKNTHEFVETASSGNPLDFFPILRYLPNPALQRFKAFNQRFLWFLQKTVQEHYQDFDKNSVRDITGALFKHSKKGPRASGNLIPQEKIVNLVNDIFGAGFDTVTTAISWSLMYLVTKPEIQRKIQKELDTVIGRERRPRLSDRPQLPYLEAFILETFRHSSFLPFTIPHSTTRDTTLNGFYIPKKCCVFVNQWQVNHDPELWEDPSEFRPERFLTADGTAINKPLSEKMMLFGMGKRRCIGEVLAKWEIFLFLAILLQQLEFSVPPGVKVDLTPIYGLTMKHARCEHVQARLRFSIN
The data set can be described thus: Inhibition of human cytochrome P450 1A2. Particulars: human.

Data set [6] is described as follows: Protein binding in human plasma at pH 7.4 after 4 hrs. In kind it is ADME, cell-free. Particulars: read-out: PPB (converted).
Data set [7] is described as follows: Protein binding in mouse plasma at pH 7.4 after 4 hrs. In kind it is ADME, cell-free. Particulars: read-out: PPB (converted).
Data set [8] in a line: AUC in mouse blood at 50 mg/kg, ip administered as single dose. In kind it is ADME, organism-based. On the set-up: dose 50 mg/kg, route intraperitoneal.
Data set [9] can be described thus: AUC in mouse brain at 50 mg/kg, ip administered as single dose. More on the design: dose 50 mg/kg, route intraperitoneal. The class given is ADME, organism-based.
The nature of data set [10]: Half life in mouse at 50 mg/kg, ip administered as single dose. On the set-up: dose 50 mg/kg, route intraperitoneal. Particulars: in vivo. The class given is ADME, organism-based.
Data set [11] is described as follows: Cmax in mouse blood at 50 mg/kg, ip administered as single dose. In kind it is ADME, organism-based. More on the design: dose 50 mg/kg, route intraperitoneal.
The nature of data set [12]: Cmax in mouse brain at 50 mg/kg, ip administered as single dose. On the set-up: dose 50 mg/kg, route intraperitoneal. The class given is ADME, organism-based.
Another data set is described as follows: in vivo. Particulars: mouse, brain, ip, 50 mg/kg.
Data set [13] in a line: Kinetic solubility in phosphate-buffered saline at pH 7.4 after 16 to 24 hrs by UV spectrophotometry.
Data set [14] concerns Trypanosoma brucei brucei. The data set can be described thus: Antiparasitic activity against Trypanosoma brucei brucei LAB 110 EATRO infected in mouse assessed as mean survival days at 2 mg/kg, ip qd for 4 days administered on 1st day of infection and measured through day 40 post infection. In kind it is functional. Particulars: route intraperitoneal. In outline:
(§1)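 Mice in groups of five, infected i.p. on day 0 with 2.5 × 10^5 T. b. brucei LAB 110 EATRO parasites; i.p. dosing began day 1. Parasitemia checked twice weekly by microscopy of at least 20 fields of wet blood smears through day 40, with animals considered cured only when clear through day 40.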

Data set [15] has as its system Trypanosoma brucei brucei. Description: Antiparasitic activity against Trypanosoma brucei brucei LAB 110 EATRO infected in mouse assessed as parasitemia cure incidence at 2 mg/kg, ip qd for 4 days administered on 1st day of infection and measured through day 40 post infection. The class given is functional, organism-based. More on the design: dose 2 mg/kg.
The nature of data set [16]: Permeability of the compound after 4 hrs by PAMPA assay. Particulars: read-out: permeability. The class given is ADME.
Data set [17] in a line: Tmax in rat at 10 mg/kg, po. The class given is ADME, organism-based. On the set-up: dose 10 mg/kg, route oral. Particulars: in vivo. In outline:
(§2)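 Rat groups of six, split into two subgroups to limit blood collections, dosed i.v. or p.o. Blood sampled at 15 min, 30 min, 2 h, 4 h, 8 h and 24 h. Drug levels measured by LC-MS-MS. Two separate rat studies were run.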

Data set [18] can be described thus: Cmax in rat at 10 mg/kg, po. In kind it is ADME, organism-based. On the set-up: dose 10 mg/kg, route oral. Particulars: in vivo. In outline: as §2
Data set [19] is described as follows: AUC in rat at 3 mg/kg, iv. The class given is ADME, organism-based. On the set-up: dose 3 mg/kg, route intravenous. Particulars: plasma.
Data set [20] in a line: AUC in rat at 10 mg/kg, po. The class given is ADME, organism-based. More on the design: dose 10 mg/kg, route oral. Particulars: plasma. The method in brief:
as §2

Data set [21] has as its system Rattus norvegicus. The data set can be described thus: Half life in rat at 3 mg/kg, iv. The class given is ADME, organism-based. On the set-up: dose 3 mg/kg, route intravenous. Particulars: in vivo.
Data set [22] is described as follows: Half life in rat at 10 mg/kg, po. The class given is ADME, organism-based. More on the design: dose 10 mg/kg, route oral. Particulars: in vivo. In outline:
as §2

The test system of data set [23] is Rattus norvegicus. Description: Volume of distribution at steady state in rat at 3 mg/kg, iv. The class given is ADME, organism-based. More on the design: dose 3 mg/kg, route intravenous. Particulars: in vivo.
Data set [24] in a line: Oral bioavailability in rat at 10 mg/kg, po. The class given is ADME, organism-based. Particulars: in vivo. In outline: as §2
The subject of data set [25] is Trypanosoma brucei brucei. Description: Antiparasitic activity against Trypanosoma brucei brucei STIB 795 infected in mouse assessed as mean survival days at 50 mg/kg, ip qd for 4 days administered on 3rd day of infection (reference value: 6.75 days). The class given is functional. Particulars: route intraperitoneal.
In data set [26] the test system is Trypanosoma brucei brucei. The data set can be described thus: Antiparasitic activity against Trypanosoma brucei brucei LAB 110 EATRO infected in mouse assessed as mean survival days at 50 mg/kg/day, ip qd for 7 days administered on 1st day of infection and measured through day 40 post infection. Particulars: route intraperitoneal. The class given is functional. The method in brief:
as §1

Data set [27] relates to Trypanosoma brucei brucei. The data set can be described thus: Antiparasitic activity against Trypanosoma brucei brucei STIB 795 infected in mouse assessed as parasitemia cure incidence at 50 mg/kg, ip qd for 4 days administered on 3rd day of infection. The class given is functional, organism-based. More on the design: dose 50 mg/kg.
Data set [28] relates to Trypanosoma brucei brucei. Description: Antiparasitic activity against Trypanosoma brucei brucei LAB 110 EATRO infected in mouse assessed as parasitemia cure incidence at 50 mg/kg/day, ip qd for 7 days administered on 1st day of infection and measured through day 40 post infection. In kind it is functional, organism-based.
The test system of data set [29] is Trypanosoma brucei brucei. Description: Antiparasitic activity against Trypanosoma brucei brucei LAB 110 EATRO infected in mouse assessed as mean survival days at 50 mg/kg/day, ip administered on 1st day of infection and measured through day 40 post infection. Particulars: route intraperitoneal.
Data set [30] deals with Trypanosoma brucei brucei. The data set can be described thus: Antiparasitic activity against Trypanosoma brucei brucei LAB 110 EATRO infected in mouse assessed as parasitemia cure incidence at 50 mg/kg/day, ip administered on 1st day of infection and measured through day 40 post infection.

Activity calls are given as the source filed them.

Chain of CYP2C9 (P11712 whole entry): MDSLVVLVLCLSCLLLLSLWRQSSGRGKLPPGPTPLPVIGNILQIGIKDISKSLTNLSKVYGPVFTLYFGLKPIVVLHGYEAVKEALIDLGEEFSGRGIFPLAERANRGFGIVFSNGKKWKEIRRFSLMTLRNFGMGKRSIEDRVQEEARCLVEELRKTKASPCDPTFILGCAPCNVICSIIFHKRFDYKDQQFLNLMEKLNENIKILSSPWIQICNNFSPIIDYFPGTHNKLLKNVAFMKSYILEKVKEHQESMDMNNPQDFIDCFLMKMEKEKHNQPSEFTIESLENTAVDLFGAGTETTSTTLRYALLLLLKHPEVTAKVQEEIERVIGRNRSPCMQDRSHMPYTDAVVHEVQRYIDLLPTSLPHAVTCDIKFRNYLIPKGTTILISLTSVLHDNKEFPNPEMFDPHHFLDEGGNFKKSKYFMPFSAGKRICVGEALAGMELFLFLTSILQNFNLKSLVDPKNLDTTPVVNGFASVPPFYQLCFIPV
Chain of CYP3A4 (P08684 whole entry): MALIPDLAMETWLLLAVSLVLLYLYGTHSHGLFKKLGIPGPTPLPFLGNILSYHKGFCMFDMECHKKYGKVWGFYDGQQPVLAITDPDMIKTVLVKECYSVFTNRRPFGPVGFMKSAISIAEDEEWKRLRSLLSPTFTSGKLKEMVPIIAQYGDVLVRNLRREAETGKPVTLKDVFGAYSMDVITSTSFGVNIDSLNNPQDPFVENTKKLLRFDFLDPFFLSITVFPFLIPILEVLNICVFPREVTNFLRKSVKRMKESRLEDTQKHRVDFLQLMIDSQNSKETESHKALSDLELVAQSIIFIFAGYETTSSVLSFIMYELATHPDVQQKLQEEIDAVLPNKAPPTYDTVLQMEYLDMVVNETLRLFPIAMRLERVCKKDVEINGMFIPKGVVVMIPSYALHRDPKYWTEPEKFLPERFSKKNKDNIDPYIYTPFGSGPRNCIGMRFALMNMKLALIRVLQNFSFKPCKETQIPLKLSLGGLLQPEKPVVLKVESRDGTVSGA
Chain of CYP2D6 (P10635 whole entry): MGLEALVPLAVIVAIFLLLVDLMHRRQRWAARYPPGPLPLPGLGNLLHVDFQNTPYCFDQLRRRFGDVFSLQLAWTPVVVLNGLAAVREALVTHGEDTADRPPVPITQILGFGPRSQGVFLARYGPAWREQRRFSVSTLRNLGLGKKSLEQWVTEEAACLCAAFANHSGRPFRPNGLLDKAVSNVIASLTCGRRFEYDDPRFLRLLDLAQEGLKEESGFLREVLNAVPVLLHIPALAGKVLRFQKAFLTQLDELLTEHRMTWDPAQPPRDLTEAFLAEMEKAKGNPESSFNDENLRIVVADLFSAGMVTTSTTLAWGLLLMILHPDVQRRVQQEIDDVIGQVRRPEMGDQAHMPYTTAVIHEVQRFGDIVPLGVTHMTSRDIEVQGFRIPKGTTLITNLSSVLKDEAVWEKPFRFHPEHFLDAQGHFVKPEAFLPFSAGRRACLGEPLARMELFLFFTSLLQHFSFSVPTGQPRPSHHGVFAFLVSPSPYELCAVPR
Chain of CYP2C19 (P33261 whole entry): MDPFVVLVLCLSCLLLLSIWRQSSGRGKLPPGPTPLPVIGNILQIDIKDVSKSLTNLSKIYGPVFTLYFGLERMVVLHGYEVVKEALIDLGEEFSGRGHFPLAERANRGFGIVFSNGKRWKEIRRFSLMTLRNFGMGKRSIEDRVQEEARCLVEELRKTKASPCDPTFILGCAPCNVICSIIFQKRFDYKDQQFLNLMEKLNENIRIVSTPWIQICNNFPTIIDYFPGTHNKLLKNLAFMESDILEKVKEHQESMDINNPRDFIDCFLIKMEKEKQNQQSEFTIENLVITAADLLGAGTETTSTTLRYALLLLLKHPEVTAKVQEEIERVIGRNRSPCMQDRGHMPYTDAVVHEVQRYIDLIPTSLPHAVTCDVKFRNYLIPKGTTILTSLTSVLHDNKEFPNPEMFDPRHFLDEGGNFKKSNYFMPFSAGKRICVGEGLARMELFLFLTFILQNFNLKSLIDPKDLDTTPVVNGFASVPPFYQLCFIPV

Turning to `CN(C/C=C\CN)C[C@H]1O[C@@H](n2cnc3c(N)nc(Cl)nc32)[C@H](O)[C@@H]1O`, the IC50 (as a rule, the midpoint of a concentration-inhibition curve) in [1] is 0.259 µM; at CYP3A4 it was above 5 µM; against CYP2D6, above 5 µM; on CYP2C9, above 5 µM; at CYP2C19, above 5 µM; at CYP1A2 it was above 5 µM. Also, the CLint scaled – broadly, the capacity of the preparation to metabolise the compound, expressed as a volume cleared per time – in data set [2] is below 11 mL/min/kg; in [3] it was below 4.2 mL/min/kg; in data set [4] it was below 11 mL/min/kg; in [5], below 4.2 mL/min/kg. Moreover, the fraction unbound at 4 h in [6] was 0.61; in [7] it was 0.578. The AUC (commonly the area under the concentration-time curve, a measure of exposure) in [8] came out at 22100 ng·h/mL; in data set [9], 400 ng·h/mL. Further, the half-life (usually the time needed for the level to fall by half in the phase considered) in data set [10] was 1.66 h. The figures for the peak concentration (Cmax) in data set [11] and in [12] were 39000 ng/mL and 110 ng/mL, respectively. The Kp in the data set “in vivo” is 1.79. Besides, the kinetic solubility (usually solubility judged after dilution from a stock solution rather than from solid) in [13] is above 51 µg/mL.
For the molecule `N=C(N)c1ccc(OCCCCCOc2ccc(C(=N)N)cc2)cc1` [PENTAMIDINE], the Survival in data set [14] is above 40 days. In data set [15], the outcome was Active.
Take `Cc1nc(N)c2ncn([C@@H]3O[C@H](CN(C)C/C=C\CN)[C@@H](O)[C@H]3O)c2n1`: the IC50 in [1] was 0.0001 µM; against CYP3A4, above 5 µM; against CYP2D6 it was above 5 µM; on CYP2C9, above 5 µM; on CYP2C19, above 5 µM; at CYP1A2, above 5 µM. Further, the Papp at 4 h in [16] amounted to 0.22 ×10⁻⁶ cm/s. In addition, the CLint scaled is below 11 mL/min/kg in data set [2], below 4.2 mL/min/kg in data set [3], below 11 mL/min/kg in [4] and below 4.2 mL/min/kg in data set [5]. Besides, the fraction unbound at 4 h is 0.588 in data set [6] and 0.643 in data set [7]. Also, in data set [17], the time of peak concentration (Tmax) (in general, the time from dosing to the highest level) came to 0.25 h. For the same molecule, the Cmax (as a rule, the highest concentration seen after dosing) in data set [18] is 39 ng/mL; in [11], 36900 ng/mL; in data set [12], 660 ng/mL. Besides, the AUC in data set [19] turned out to be 681 ng·h/mL; in data set [20] it was 49 ng·h/mL; in data set [8], 17900 ng·h/mL; in data set [9], 1300 ng·h/mL. The t1/2 in the data set with Rattus norvegicus [21] was found to be 3.17 h. Also, the half-life in [22] was 1.53 h; in data set [10] it was 7.43 h. Besides, the Vdss (usually a proportionality between amount in the body and measured concentration, not a real space) with Rattus norvegicus [23] came to 853 L/kg. Moreover, in data set [24], the bioavailability (commonly dose-corrected exposure relative to a reference, in per cent) worked out at 2.1%. Further, the Survival in data set [25] is above 30 days; in [26] it was above 40 days; in [29] it was above 40 days. Also, the outcome in data set [27], in data set [28] and in data set [30] was Active. The Kp in the data set “in vivo” is 7.28. Moreover, the kinetic solubility in [13] was above 49 µg/mL.
